Measured values: ChEMBL document CHEMBL1821600, “Synthesis and antiviral evaluation of α-L-2'-deoxythreofuranosyl nucleosides” (Eur J Med Chem, 2011)
≈ marks a conversion by molar mass, not a printed value. Calls of active or inactive are those of the source. The rule behind the calls is not given here.

Columns and labels:
MDCK = assay: Cytotoxicity against MDCK cells at 100 ug/ml; format: cell-based, Canis lupus familiaris; details: dog
Feline coronavirus = assay: Antiviral activity against Feline coronavirus infected in CRFK cells assessed as inhibition of virus-induced cytopathicity upto 200 uM administered after 1 hr virus adsorption period; format: functional, organism-based
[1] = Cytotoxicity against CRFK cells at 100 ug/ml; format: cell-based, Felis catus; details: cat
Human alphaherpesvirus 1 [2] = assay: Antiviral activity against Herpes simplex virus type 1 infected in HEL cells assessed as inhibition of virus-induced cytopathicity upto 200 uM administered after 1 hr virus adsorption period; format: functional, organism-based
Procedure, shortened: (§1)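 Confluent cell monolayers (HEL for HSV-1 and HSV-2; Vero for parainfluenza-3, reovirus-1, Sindbis and Punta Toro; HeLa for Coxsackie B4 and RSV) in 96-well plates were inoculated with 100 CCID50 of virus. After 1 h adsorption, unbound virus was removed. Cells were then kept with compound at 200, 40, 8… μM. Cytopathicity was scored once untreated infected controls reached full CPE.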

Human alphaherpesvirus 3 = assay: Antiviral activity against Varicella Zoster Virus infected in human HEL cells assessed as inhibition of virus-induced cytopathicity upto 200 uM administered after 1 hr virus adsorption period; format: functional, organism-based
Deoxynucleoside kinase = target: T1, Deoxynucleoside kinase (Drosophila melanogaster, UniProt Q9XZT6); assay: Inhibition of Drosophila melanogaster deoxynucleoside kinase assessed as inhibition of [methyl-3H]dThd phosphorylation after 30 mins by scintillation counting
T1 sequence (Q9XZT6 whole entry): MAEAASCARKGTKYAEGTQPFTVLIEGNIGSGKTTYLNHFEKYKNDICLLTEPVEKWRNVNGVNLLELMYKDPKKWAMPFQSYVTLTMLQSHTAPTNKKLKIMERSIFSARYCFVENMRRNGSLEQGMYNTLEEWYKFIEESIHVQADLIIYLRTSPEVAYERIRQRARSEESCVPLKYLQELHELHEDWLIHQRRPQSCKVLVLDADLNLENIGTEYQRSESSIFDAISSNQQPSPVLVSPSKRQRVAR
Procedure, shortened: (§2)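 Recombinant enzyme (TK-1, TK-2, HSV-1 TK, VZV TK or Drosophila dNK) was used in 50 mM Tris/HCl pH 8.0 with 2.5 mM MgCl2, 10 mM DTT, 0.5 mM CHAPS, 3 mg/mL BSA, 2.5 mM ATP and 1 µM [methyl-3H]dThd. Compound was added as 5-fold dilutions, and reactions ran 30 min at 37 °C, still linear. Mixtures were spotted on DE-81 disks, washed in ammonium formate, water and ethanol, then scintillation counted. IC50 was determined.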

HeLa = assay: Cytotoxicity against human HeLa cells at 100 ug/ml; format: cell-based
[3] = tested on: Human immunodeficiency virus 2; assay: Antiviral activity against Human immunodeficiency virus type 2 ROD infected in human CEM cells assessed as inhibition of virus-induced giant cell formation after 4 days by microscopic method; format: functional, organism-based; details: CCRF-CEM; for EC50: Human immunodeficiency virus 2, ISOLATE ROD, 96 h
Procedure, shortened: (§3)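 CEM cells (~3×10^5 cells/cm³) were infected with 100 CCID50/mL of HIV-1(IIIB) or HIV-2(ROD) and seeded into wells containing serial compound dilutions. After 4 days at 37 °C, giant (syncytium) cell formation was scored microscopically.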

HEL = assay: Cytotoxicity against human HEL cells at 100 ug/ml; format: cell-based
Punta Toro virus = assay: Antiviral activity against Punta Toro virus infected in Vero cells assessed as inhibition of virus-induced cytopathicity upto 200 uM administered after 1 hr virus adsorption period; format: functional, organism-based; procedure, shortened: as §1
Vero = assay: Cytotoxicity against african green monkey Vero cells at 100 ug/ml; format: cell-based; details: chlorocebus sabaeus
[4] = tested on: Human immunodeficiency virus 1; assay: Antiviral activity against Human immunodeficiency virus 1 3B infected in human CEM cells assessed as inhibition of virus-induced giant cell formation after 4 days by microscopic method; format: functional, organism-based; details: CCRF-CEM; for EC50: 96 h; procedure, shortened: as §3
Influenza B virus = assay: Antiviral activity against influenza B virus infected in MDCK cells assessed as inhibition of virus-induced cytopathicity upto 200 uM administered after 1 hr virus adsorption period; format: functional, organism-based
Coxsackievirus B4 = assay: Antiviral activity against Coxsackievirus B4 infected in HeLa cells assessed as inhibition of virus-induced cytopathicity upto 200 uM administered after 1 hr virus adsorption period; format: functional, organism-based; procedure, shortened: as §1
[5] = Inhibition of Herpes simplex virus type 1 thymidine kinase assessed as inhibition of [methyl-3H]dThd phosphorylation after 30 mins by scintillation counting; parameters: species or system Human alphaherpesvirus 1; procedure, shortened: as §2
Human respirovirus 3 = assay: Antiviral activity against Parainfluenza virus 3 infected in Vero cells assessed as inhibition of virus-induced cytopathicity upto 200 uM administered after 1 hr virus adsorption period; format: functional, organism-based; procedure, shortened: as §1
[6] = target: T2, Thymidine kinase 2, mitochondrial (Homo sapiens, UniProt O00142); assay: Inhibition of human mitochondrial TK2 assessed as inhibition of [methyl-3H]dThd phosphorylation after 30 mins by scintillation counting; procedure, shortened: as §2
T2 sequence (O00142 whole entry): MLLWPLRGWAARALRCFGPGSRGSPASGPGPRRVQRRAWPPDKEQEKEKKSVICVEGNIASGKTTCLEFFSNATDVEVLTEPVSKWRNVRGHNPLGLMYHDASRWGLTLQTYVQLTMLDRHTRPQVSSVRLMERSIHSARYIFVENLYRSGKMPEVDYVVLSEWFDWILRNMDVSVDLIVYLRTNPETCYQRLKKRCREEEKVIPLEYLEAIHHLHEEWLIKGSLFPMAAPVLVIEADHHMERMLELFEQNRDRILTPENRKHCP

Influenza A virus [7] = assay: Antiviral activity against influenza A virus H1N1 infected in MDCK cells assessed as inhibition of virus-induced cytopathicity upto 200 uM administered after 1 hr virus adsorption period; format: functional, organism-based
[8] = tested on: Vesicular stomatitis virus; assay: Antiviral activity against Vesicular stomatitis virus infected in HEL cells assessed as inhibition of virus-induced cytopathicity upto 200 uM administered after 1 hr virus adsorption period; format: functional, organism-based
[9] = Inhibition of varicella zoster virus thymidine kinase assessed as inhibition of [methyl-3H]dThd phosphorylation after 30 mins by scintillation counting; parameters: species or system Human alphaherpesvirus 3; procedure, shortened: as §2
Influenza A virus [10] = assay: Antiviral activity against Influenza A virus H3N2 infected in MDCK cells assessed as inhibition of virus-induced cytopathicity upto 200 uM administered after 1 hr virus adsorption period; format: functional, organism-based
Sindbis virus = assay: Antiviral activity against Sindbis virus infected in Vero cells assessed as inhibition of virus-induced cytopathicity upto 200 uM administered after 1 hr virus adsorption period; format: functional, organism-based; procedure, shortened: as §1
Human betaherpesvirus 5 = assay: Antiviral activity against Human cytomegalovirus infected in human HEL cells assessed as inhibition of virus-induced cytopathicity upto 200 uM administered after 1 hr virus adsorption period; format: functional, organism-based
Human alphaherpesvirus 2 = assay: Antiviral activity against Herpes simplex virus type 2 infected in HEL cells assessed as inhibition of virus-induced cytopathicity upto 200 uM administered after 1 hr virus adsorption period; format: functional, organism-based; procedure, shortened: as §1
Vaccinia virus = assay: Antiviral activity against Vaccinia virus infected in HEL cells assessed as inhibition of virus-induced cytopathicity upto 200 uM administered after 1 hr virus adsorption period; format: functional, organism-based; details: Orthopoxvirus vaccinia
CCRF-CEM = assay: Cytotoxicity against human CEM cells at 100 ug/ml; format: cell-based
[11] = tested on: Respiratory syncytial virus; assay: Antiviral activity against Respiratory syncytial virus infected in HeLa cells assessed as inhibition of virus-induced cytopathicity upto 200 uM administered after 1 hr virus adsorption period; format: functional, organism-based; procedure, shortened: as §1
[12] = tested on: Mammalian orthoreovirus 1; assay: Antiviral activity against Reovirus 1 infected in Vero cells assessed as inhibition of virus-induced cytopathicity upto 200 uM administered after 1 hr virus adsorption period; format: functional, organism-based; procedure, shortened: as §1
[13] = target: Thymidine kinase, cytosolic (Homo sapiens, UniProt P04183); assay: Inhibition of human recombinant cytosolic TK1 assessed as inhibition of [methyl-3H]dThd phosphorylation after 30 mins by scintillation counting; procedure, shortened: as §2
Thymidylate kinase = Thymidylate kinase (Mycobacterium tuberculosis, UniProt P9WKE1); assay: Inhibition of Mycobacterium tuberculosis Thymidylate kinase
Human alphaherpesvirus 1 [14] = assay: Antiviral activity against TK-deficient Herpes simplex virus type 1 infected in HEL cells assessed as inhibition of virus-induced cytopathicity upto 200 uM administered after 1 hr virus adsorption period; format: functional, organism-based
[15] = Non-competitive inhibition of Herpes simplex virus type 1 thymidine kinase assessed as inhibition of [methyl-3H]dThd phosphorylation by scintillation counting; parameters: species or system Human alphaherpesvirus 1

Thymidine kinase, cytosolic, sequence (P04183 whole entry): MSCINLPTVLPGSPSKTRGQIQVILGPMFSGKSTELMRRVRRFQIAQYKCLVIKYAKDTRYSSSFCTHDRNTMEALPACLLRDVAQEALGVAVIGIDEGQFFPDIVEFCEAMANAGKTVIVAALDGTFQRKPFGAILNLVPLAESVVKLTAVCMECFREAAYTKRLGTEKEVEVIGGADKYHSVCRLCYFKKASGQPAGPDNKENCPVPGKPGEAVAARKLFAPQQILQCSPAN
Thymidylate kinase, sequence (P9WKE1 whole entry): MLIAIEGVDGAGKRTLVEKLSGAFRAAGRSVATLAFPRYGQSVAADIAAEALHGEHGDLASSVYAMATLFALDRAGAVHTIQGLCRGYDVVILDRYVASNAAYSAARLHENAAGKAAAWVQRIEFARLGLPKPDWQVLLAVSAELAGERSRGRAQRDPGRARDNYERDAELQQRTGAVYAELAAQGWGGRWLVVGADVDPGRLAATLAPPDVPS

Row | Compound | Activity (MDCK) | inhibition (Feline coronavirus) | Activity [1] | inhibition (Human alphaherpesvirus 1 [2]) | inhibition (Human alphaherpesvirus 3) | Activity (HeLa) | Activity (HEL) | inhibition (Punta Toro virus) | Activity (Vero) | inhibition (Influenza B virus) | inhibition (Coxsackievirus B4) | inhibition (Human respirovirus 3) | inhibition (Influenza A virus [7]) | inhibition [8] | inhibition (Influenza A virus [10]) | inhibition (Sindbis virus) | inhibition (Human betaherpesvirus 5) | inhibition (Human alphaherpesvirus 2) | inhibition (Vaccinia virus) | Activity (CCRF-CEM) | other results
1 | O=c1ccn([C@H]2C[C@@H](O)CO2)c(=O)[nH]1 | Non-toxic | inactive | Non-toxic | inactive | inactive | Non-toxic | Non-toxic | inactive | Non-toxic | inactive | inactive | inactive | inactive | inactive | inactive | inactive | inactive | inactive | inactive | Non-toxic | IC50 (Deoxynucleoside kinase): > 1010 µM; EC50 [3]: > 100 µg/mL; EC50 [4]: > 100 µg/mL; IC50 [5]: > 200 µg/mL; IC50 [6]: 303 µM; IC50 [9]: > 200 µg/mL; inhibition [11]: inactive; inhibition [12]: inactive
2 | Nc1ccn([C@H]2C[C@@H](O)CO2)c(=O)n1 | Non-toxic | inactive | Non-toxic | inactive | inactive | Non-toxic | Non-toxic | inactive | Non-toxic | inactive | inactive | inactive | inactive | inactive | inactive | inactive | inactive | inactive | inactive | Non-toxic | IC50 (Deoxynucleoside kinase): > 1010 µM; EC50 [3]: > 100 µg/mL; EC50 [4]: > 100 µg/mL; IC50 [5]: > 200 µg/mL; IC50 [6]: > 1010 µM; IC50 [13]: 1010 µM; IC50 [9]: > 200 µg/mL; inhibition [11]: inactive; inhibition [12]: inactive
3 | Cc1cn([C@H]2C[C@@H](O)CO2)c(=O)[nH]c1=O | Non-toxic | inactive | Non-toxic | inactive | inactive | Non-toxic | Non-toxic | inactive | Non-toxic | inactive | inactive | inactive | inactive | inactive | inactive | inactive | inactive | inactive | inactive | Non-toxic | Ki (Thymidylate kinase): 18 µM; IC50 (Deoxynucleoside kinase): ≥ 942 µM; inhibition ([3]; ISOLATE ROD): inactive; inhibition [4]: inactive; inhibition (Human alphaherpesvirus 1 [14]): inactive; IC50 [5]: 14 µg/mL (≈ 66 µM); IC50 [6]: 429 µM; IC50 [9]: 26 µg/mL (≈ 123 µM); Ki [15]: 20 µM; inhibition [11]: inactive; inhibition [12]: inactive
4 | Nc1ncnc2c1ncn2[C@H]1C[C@@H](O)CO1 | Non-toxic | inactive | Non-toxic | inactive | inactive | Non-toxic | Non-toxic | inactive | Non-toxic | inactive | inactive | inactive | inactive | inactive | inactive | inactive | inactive | inactive | inactive | Non-toxic | IC50 (Deoxynucleoside kinase): > 904 µM; EC50 [3]: > 100 µg/mL; EC50 [4]: > 100 µg/mL; IC50 [5]: > 200 µg/mL; IC50 [6]: > 904 µM; IC50 [13]: > 904 µM; IC50 [9]: > 200 µg/mL; inhibition [11]: inactive; inhibition [12]: inactive
5 | CC(=O)Nc1ccn([C@H]2C[C@@H](O)CO2)c(=O)n1 | Non-toxic | inactive | Non-toxic | inactive | inactive | Non-toxic | Non-toxic | inactive | Non-toxic | inactive | inactive | inactive | inactive | inactive | inactive | inactive | inactive | inactive | inactive | Non-toxic | EC50 [3]: > 100 µg/mL; EC50 [4]: > 100 µg/mL; inhibition [11]: inactive; inhibition [12]: inactive
